Marks after values point to notes of the source that are not given here.
How the values were obtained:
[1] = Safety and tolerability assessments; assay type: in vivo, human; details: for Deaths / Discontinuations due to TEAEs / Number of TEAEs / Patients reporting TEAEs / Serious TEAEs: ATI-450 n=24
[2] = Plasma pharmacokinetics, single ascending dose cohorts; assay type: in vivo, human; details: for Tmax / half-life / AUC(0-inf) / AUC(0-t) / Cmax / Vd/F: human, plasma, oral; for CL/F: fasted, mean ± SD
[3] = Plasma pharmacokinetics, multiple ascending dose cohorts; assay type: in vivo, human; details: for Tmax at 7 day: median (range)
[4] = test system: p-HSP27 (phosphorylated heat shock protein 27); experiment: Ex vivo lipopolysaccharide-stimulated whole blood PD assay, p-HSP27; assay type: cell-based, human; details: inhibitory Emax model, all SAD/MAD cohorts
How it was run: (§1)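 Healthy adults were dosed orally, fasted. 10 mL blood was drawn: SAD pre-dose, 1, 12 and 24 h; MAD days 1 and 7 pre-dose, 4 and 12 h. Each analyte was read unstimulated, after ex vivo LPS, and after LPS plus 10 μM added test compound. Values were scaled to % day 1 pre-dose (LPS as maximum signal, spiked LPS as maximum inhibition). Plasma levels vs % inhibition were fit by inhibitory Emax (E0, Imax, IC50).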

TNF-α = experiment: Ex vivo lipopolysaccharide-stimulated whole blood PD assay, TNF-α; assay type: cell-based, human
How it was run: as §1

IL-1β = experiment: Ex vivo lipopolysaccharide-stimulated whole blood PD assay, IL-1β; assay type: cell-based, human
How it was run: as §1

IL-6 [5] = experiment: Ex vivo lipopolysaccharide-stimulated whole blood PD assay, IL-6; assay type: cell-based, human
How it was run: as §1

IL-6 [6] = experiment: Human whole blood stimulated with IL-1β, IL-6 inhibition; assay type: cell-based; details: data not shown
neutrophils = experiment: Clinical laboratory neutrophil counts; assay type: in vivo, human; details: 50 mg BID group
[7] = test system: rat streptococcal cell wall arthritis model; details: cited from earlier work
murine model of NOMID = details: cited from earlier work
[8] = SAD and MAD cohorts, ATI-450 n=48
[9] = inhibitory Emax model, all SAD/MAD cohorts
[10] = maximum observed (up to), versus baseline

Cc1cnc(-c2ccnc(C(C)(C)O)n2)cc1-n1c(C)cc(OCc2ncc(F)cc2F)c(Cl)c1=O [ATI-450]
Deaths ([1]; MAD cohort): 0
Discontinuations due to TEAEs ([1]; MAD cohort): 0
Number of TEAEs ([1]; MAD cohort): 24
Patients reporting TEAEs ([1]; MAD cohort): 12 (50.0) n (%)
Serious TEAEs ([1]; MAD cohort): 0
Subjects with TEAEs considered related to study drug ([1]; SAD 10 mg cohort): 0 subjects
Subjects with TEAEs considered related to study drug ([1]; SAD 30 mg cohort (nausea, headache, dizziness)): 2 [33%] subjects
Subjects with TEAEs considered related to study drug ([1]; SAD 50 mg cohort (headache)): 1 [17%] subjects
Subjects with TEAEs considered related to study drug ([1]; SAD 100 mg cohort (dizziness)): 1 subjects
Findings in vital signs, electrocardiograms, or clinical laboratory values ([1]; SAD and MAD cohorts): No clinically significant findings
TEAE: Abdominal pain [1, 8]: 2 (4.2) n (%)
TEAE: Constipation [1, 8]: 3 (6.3) n (%)
TEAE: Dizziness [1, 8]: 6 (12.5) n (%)
TEAE: Headache [1, 8]: 10 (20.8) n (%)
TEAE: Nausea [1, 8]: 2 (4.2) n (%)
TEAE: Upper respiratory tract infection [1, 8]: 3 (6.3) n (%)
TEAE: Vomiting [1, 8]: 0 n (%)
Deaths ([1]; SAD cohort): 0
Discontinuations due to TEAEs ([1]; SAD cohort): 0
Number of TEAEs ([1]; SAD cohort): 15
Patients reporting TEAEs ([1]; SAD cohort): 7 (29.2) n (%)
Serious TEAEs ([1]; SAD cohort): 0
Tmax [2]: 2 to 4 h
half-life [2]: 510 to 672 min
AUC(0-inf) ([2]; 10 mg): 285 ± 78.4 ng·h/mL
AUC(0-t) ([2]; 10 mg): 276 ± 77.8 ng·h/mL
Cmax ([2]; 10 mg): 39.4 ± 10.4 ng/mL
Tmax ([2]; 10 mg): 2 h
Vd/F ([2]; 10 mg): 430 ± 124 L
half-life ([2]; 10 mg): 510 ± 192 min
AUC(0-inf) ([2]; 30 mg): 1100 ± 247 ng·h/mL
AUC(0-t) ([2]; 30 mg): 1070 ± 244 ng·h/mL
Cmax ([2]; 30 mg): 122 ± 33.4 ng/mL
Tmax ([2]; 30 mg): 4 h
Vd/F ([2]; 30 mg): 451 ± 202 L
half-life ([2]; 30 mg): 642 ± 198 min
AUC(0-inf) ([2]; 50 mg): 1460 ± 270 ng·h/mL
AUC(0-t) ([2]; 50 mg): 1430 ± 254 ng·h/mL
Cmax ([2]; 50 mg): 161 ± 20.4 ng/mL
Tmax ([2]; 50 mg): 3 h
Vd/F ([2]; 50 mg): 445 ± 94.7 L
half-life ([2]; 50 mg): 546 ± 144 min
AUC(0-inf) ([2]; 100 mg): 3650 ± 523 ng·h/mL
AUC(0-t) ([2]; 100 mg): 3490 ± 476 ng·h/mL
Cmax ([2]; 100 mg): 426 ± 111 ng/mL
Tmax ([2]; 100 mg): 2 h
Vd/F ([2]; 100 mg): 440 ± 190 L
half-life ([2]; 100 mg): 672 ± 348 min
CL/F ([2]; single dose 10 mg): 37.0 ± 8.8 L/h
CL/F ([2]; single dose 30 mg, one subject excluded): 28.4 ± 7.1^a L/h
CL/F ([2]; single dose 50 mg): 35.1 ± 6.3 L/h
CL/F ([2]; single dose 100 mg): 27.9 ± 4.3 L/h
Increase in AUC0-inf across dose range ([2]; single doses, 10 to 100 mg): ~12.8 fold
Increase in AUC0-t across dose range ([2]; single doses, 10 to 100 mg): ~12.6 fold
Increase in Cmax across dose range ([2]; single doses, 10 to 100 mg): approximately 10.8 fold
CLss/F ([3]; 10 mg BID, day 7, mean ± SD): 37.4 ± 10.9 L/h
Cmin ([3]; 10 mg BID, day 7, mean ± SD): 8.1 ± 3.1 ng/mL
Rac, AUCtau (accumulation ratio for AUCtau) ([3]; 10 mg BID, day 7, mean ± SD): 1.4 ± 0.3
Rac, Cmax (accumulation ratio for Cmax) ([3]; 10 mg BID, day 7, mean ± SD): 1.6 ± 0.6
CLss/F ([3]; 30 mg BID, day 7, mean ± SD): 33.9 ± 5.9 L/h
Cmin ([3]; 30 mg BID, day 7, mean ± SD): 28.8 ± 10.7 ng/mL
Rac, AUCtau (accumulation ratio for AUCtau) ([3]; 30 mg BID, day 7, mean ± SD): 1.4 ± 0.3
Rac, Cmax (accumulation ratio for Cmax) ([3]; 30 mg BID, day 7, mean ± SD): 1.2 ± 0.3
CLss/F ([3]; 50 mg BID, day 7, mean ± SD): 37.3 ± 11.7 L/h
Cmin ([3]; 50 mg BID, day 7, mean ± SD): 58.7 ± 32.8 ng/mL
Rac, AUCtau (accumulation ratio for AUCtau) ([3]; 50 mg BID, day 7, mean ± SD): 1.3 ± 0.4
Rac, Cmax (accumulation ratio for Cmax) ([3]; 50 mg BID, day 7, mean ± SD): 1.3 ± 0.5
Increase in AUCtau over dose range ([3]; 10 to 50 mg BID, day 1): 5.9 fold
Increase in Cmax over dose range ([3]; 10 to 50 mg BID, day 1): 5.4 fold
Increase in AUCtau over dose range ([3]; 10 to 50 mg BID, day 7): 5.2 fold
Increase in Cmax over dose range ([3]; 10 to 50 mg BID, day 7): 4.2 fold
Day of administration by which steady state appeared to be reached ([3]; all BID dose levels, based on mean Ctrough days 2 through 6): ≤ 2 days
AUC ([3]; human, plasma, oral, 10 mg): 288 ± 81.5 ng·h/mL
AUC(0-t) ([3]; human, plasma, oral, 10 mg): 365 ± 111 ng·h/mL
Cmax at 7 day ([3]; human, plasma, oral, 10 mg): 51.8 ± 15.8 ng/mL
Vd/F ([3]; human, plasma, oral, 10 mg): 517 ± 203 L
concentration at 7 day ([3]; human, plasma, oral, 10 mg): 24 ± 6.8 ng/mL
half-life ([3]; human, plasma, oral, 10 mg, t1/2, 10 mg BID, day 7, mean ± SD): 576 ± 126 min
Tmax at 7 day ([3]; human, plasma, oral, 10 mg, 10 mg BID, day 7): 2 h
AUC ([3]; human, plasma, oral, 30 mg): 909 ± 163 ng·h/mL
AUC(0-t) ([3]; human, plasma, oral, 30 mg): 1200 ± 309 ng·h/mL
Cmax at 7 day ([3]; human, plasma, oral, 30 mg): 146 ± 33.6 ng/mL
Vd/F ([3]; human, plasma, oral, 30 mg): 483 ± 85.1 L
concentration at 7 day ([3]; human, plasma, oral, 30 mg): 75.6 ± 13.4 ng/mL
half-life ([3]; human, plasma, oral, 30 mg, t1/2, 30 mg BID, day 7, mean ± SD): 618 ± 192 min
Tmax at 7 day ([3]; human, plasma, oral, 30 mg, 30 mg BID, day 7): 2 h
AUC ([3]; human, plasma, oral, 50 mg): 1510 ± 660 ng·h/mL
AUC(0-t) ([3]; human, plasma, oral, 50 mg): 2260 ± 1070 ng·h/mL
Cmax at 7 day ([3]; human, plasma, oral, 50 mg): 219 ± 77.8 ng/mL
Vd/F ([3]; human, plasma, oral, 50 mg): 586 ± 163 L
concentration at 7 day ([3]; human, plasma, oral, 50 mg): 126 ± 55 ng/mL
half-life ([3]; human, plasma, oral, 50 mg, t1/2, 50 mg BID, day 7, mean ± SD): 696 ± 222 min
Tmax at 7 day ([3]; human, plasma, oral, 50 mg, 50 mg BID, day 7): 3 h
half-life ([3]; human, plasma, oral, Mean t1/2 across all SAD and MAD cohorts, all SAD and MAD cohorts): 540 to 720 min
half-life ([3]; human, plasma, oral, Mean terminal t1/2 across doses, 10 to 50 mg BID, day 7): 540 to 720 min
Tmax ([3]; human, plasma, oral, Median tmax across all SAD and MAD cohorts, all SAD and MAD cohorts): 2 to 4 h
Imax (maximum percent inhibition) [4]: greater than 96%
Imax (maximum percent inhibition) (TNF-α; [9]): greater than 96%
Inhibition of TNF-α versus baseline (TNF-α; [10]): up to 92.7%
Imax (maximum percent inhibition) (IL-1β; [9]): 74%
Inhibition of IL-1β versus baseline (IL-1β; [10]): ≤ 83.0%
inhibition at 50 mg (IL-6 [5]; Homo sapiens, 168 h, read-out: IL-6 inhibition): > 50%
Imax (maximum percent inhibition) (IL-6 [5]; [9]): greater than 96%
Potency for inhibiting IL-6 (IL-6 [6]): comparable to that for TNF-α and IL-8
Neutrophil count (neutrophils; day 7 (baseline 3318.4 cells/μL)): 2514.4 cells/μL
Mean reduction in neutrophils (neutrophils; day 7 versus baseline): 24%
Effect in arthritis model [7]: joint protective effects and preserved bone mineral density
Effect on bone marrow levels of IL-1β (murine model of NOMID; NOMID mice, relative to placebo): reduction in bone marrow levels of IL-1β
Effect on disease (murine model of NOMID; transgenic NOMID mice): dramatic attenuation of disease
